Test [1] is described as follows: SK-BR-3 cell growth inhibitors, pilot screen, 24 h, human (AID 572).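 Note: compound exposure lasted between 18 and 24 h rather than exactly 24 h; 100% = carrier-treated control wells.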 The conditions noted are these: SK-BR-3 viability, CellTiter-Glo luminescence, at 10 µM, stronger effect = lower value. For orientation: ATP-based viability assays read luminescence as a measure of living cells.
A short description of test [2]: HUVEC growth inhibition – cell-based, human, primary screen (AID 575;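 active = viability at or below 30% in both replicate assays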;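 note: 100% = median of untreated cell wells with 0.1% DMSO on each plate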). Particulars: HUVEC proliferation, CellTiter-Glo luminescence, 72 h; at 10 µM; stronger effect = lower value. The procedure, abridged: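 Test system: primary human umbilical vein endothelial cells. Quantity: 1250 cells/well. Compound: single 10 µM dose, 0.1% DMSO, from 5x medium stock. Timing: 72 h treatment at 37 °C. Detection: ATP-based CellTiter-Glo luminescent read. Benchmarks: vehicle and MePR control wells. Format: 384-well plates coated with collagen.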

The nature of test [3]: growth inhibitors of H69AR lung tumor, primary screen, human, duplicate replicates (AID 580;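 active = viability at or under a set limit in both replicates, limit being median viability minus 3 SD, cut at about 48% in these data, passing the limit was not always enough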;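 note: 100% = mean luminescence of untreated wells and 0% = no signal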). The conditions noted are these: H69AR lung tumor cells viability, ATP luminescence, 72 h; at 10 µM; stronger effect = lower value.
Test [4] in a line: reversal of MRP1-mediated doxorubicin resistance, pilot screen, H69AR cells, doxorubicin co-treatment (AID 601;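 active = viability loss from added drug above about 55%, and viability with drug at most 40%, in both replicates, limit read from the data, passing the limit was not always enough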). The conditions noted are these: CellTiter-Glo, 72 h, at 10 µM; for differential viability (reversal): stronger effect = higher value.
Test [5] is described as follows: 384-well plate pilot, post-Golgi transport modulator project, inhibition of yeast transport mutant growth (AID 636; in the data active = inhibition above about 31%). The conditions noted are these: absorbance 615 nm, about 18 h, stronger effect = higher value.
Test [6] in a line: growth suppression of yeast trafficking mutant, preliminary HTS, modulators of trafficking downstream of Golgi apparatus project, 1536-format plate, OD 615 nm (AID 637; in the data active = inhibition above about 30%). Particulars: yeast transport mutant growth, absorbance 615 nm, 18 h; stronger effect = higher value.
The mark [7] stands for this setting: H69AR cells + 2 uM doxorubicin, measured here: viability with 2 uM doxorubicin, stronger effect = lower value.
The mark [8] stands for this setting: H69AR cells, compound alone cytotoxicity.

Molecules are shown by their SMILES. Activity calls are given as the source filed them.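 Rule for the calls, unless noted: active = viability at or below 10% of carrier control in both of two separate runs; inconclusive = viability at or below 10% in only one of the two runs; inactive = the rest.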

For `CCSC(SCC)[C@H](O)[C@@H](O)[C@H](O)[C@H](O)CO`, the viability (commonly a read-out of living cells in per cent, often relative to untreated cells) in test [1] was 103% (inactive); in test [2], 104% (inactive); in test [3], 101% (inactive); in test [4] (setting [7]) it was 94.8%; in test [4] (setting [8]) it was 101%. The differential viability (reversal) in test [4] (H69AR cells + 2 uM doxorubicin) is 6.02% (inactive). The inhibition – broadly, the drop in the measured response relative to a control, in per cent – in test [5] was -5.19% (inactive); in test [6], 0% (inactive).
`c1ccc(-c2ccc(C(c3ccccc3)n3ccnc3)cc2)cc1` (stereo unspecified): the viability is 140% (inactive) in test [1]; 74.3% (inactive) in test [2]; 63.3% (inactive) in test [3]; 66% in test [4] (setting [7]); 63.3% in test [4] (setting [8]). In addition, the differential viability (reversal) in test [4] (H69AR cells + 2 uM doxorubicin) was -2.76% (inactive). For the same molecule, the inhibition in test [5] and in test [6] was 100% (active) each time.
For the molecule `CC(Sc1nnnn1C)C(=O)Nc1ccc(Oc2ccccc2)cc1` (stereo unspecified), the viability is 92% (inactive) in test [1]; 87.8% (inactive) in test [2]; 97.8% (inactive) in test [3]; 86.8% in test [4] (setting [7]); 97.8% in test [4] (setting [8]). Further, the differential viability (reversal) in test [4] (H69AR cells + 2 uM doxorubicin) was 11% (inactive). Further, the inhibition is -7.53% (inactive) in test [5] and 0.97% (inactive) in test [6].
For the molecule `CSCCC(NC(=O)CCN1C(=O)c2ccccc2C1=O)C(=O)O` (stereo unspecified), the viability in test [1] is 85% (inactive); in test [2] it was 101% (inactive); in test [3], 98.5% (inactive); in test [4] (setting [7]), 84.7%; in test [4] (setting [8]) it was 98.5%. For the same molecule, in test [4] (H69AR cells + 2 uM doxorubicin), the differential viability (reversal) is 13.8% (inactive). Also, the inhibition in test [5] was -3.01% (inactive); in test [6], 6.73% (inactive).
Consider `Cc1nc2scc(-c3ccco3)c2c(=O)n1/N=C/N(C)C`, for which the viability is 87% (inactive) in test [1]; 76.1% (inactive) in test [2]; 95.3% (inactive) in test [3]; 92.6% in test [4] (setting [7]); 95.3% in test [4] (setting [8]). The differential viability (reversal) in test [4] (H69AR cells + 2 uM doxorubicin) is 2.7% (inactive). The inhibition in test [5] was -4.86% (inactive); in test [6] it was -4.73% (inactive).
In the case of `Nn1c(SCC(=O)NC2CCCCC2)nnc1-c1ccc(Cl)cc1`, the viability in test [1] was 89% (inactive); in test [2], 104% (inactive); in test [3] it was 91.6% (inactive); in test [4] (setting [7]) it was 82.7%; in test [4] (setting [8]), 91.6%. Also, in test [4] (H69AR cells + 2 uM doxorubicin), the differential viability (reversal) is 8.96% (inactive). Further, the inhibition was -6.16% (inactive) in test [5] and 3.71% (inactive) in test [6].
`CCOc1ccc(C2C(C#N)=C(N)Oc3cc(C)n(Cc4ccco4)c(=O)c32)cc1OC` (stereo unspecified): the viability in test [1] was 99% (inactive); in test [2] it was 84.2% (inactive); in test [3], 76.7% (inactive); in test [4] (setting [7]), 81.9%; in test [4] (setting [8]), 76.7%. In addition, the differential viability (reversal) in test [4] (H69AR cells + 2 uM doxorubicin) is -5.13% (inactive). In addition, the inhibition in test [5] was -0.41% (inactive); in test [6] it was -8.23% (inactive).
With `Cn1c(=O)c2c(nc(CN3CCCCC3)n2CCCc2ccccc2)n(C)c1=O`, the viability in test [1] was 122% (inactive); in test [2] it was 103% (inactive); in test [3] it was 81.7% (inactive); in test [4] (setting [7]), 81%; in test [4] (setting [8]), 81.7%. In addition, the differential viability (reversal) in test [4] (H69AR cells + 2 uM doxorubicin) was 0.72% (inactive). The inhibition in test [5] was -1.3% (inactive); in test [6], 6.23% (inactive).
As for `CCOc1ccccc1C1N(c2ccc(F)cc2)C(=O)C2CCCN21` (stereo unspecified), the viability in test [1] was 109% (inactive); in test [2], 111% (inactive); in test [3], 99% (inactive); in test [4] (setting [7]), 79.8%; in test [4] (setting [8]), 99%. Further, the differential viability (reversal) in test [4] (H69AR cells + 2 uM doxorubicin) was 19.2% (inactive). Further, the inhibition is -4.4% (inactive) in test [5] and 2.18% (inactive) in test [6].
For `O=C(O)CSc1ncn[nH]1`, the viability was 87% (inactive) in test [1]; 102% (inactive) in test [2]; 109% (inactive) in test [3]; 108% in test [4] (setting [7]); 109% in test [4] (setting [8]). Besides, the differential viability (reversal) in test [4] (H69AR cells + 2 uM doxorubicin) is 0.37% (inactive). Moreover, the figures for the inhibition in test [5] and in test [6] were -6.58% (inactive) and 6.73% (inactive), respectively.
On to `O=C(c1cccnc1)N1CCN(C(=O)c2ccccc2F)CC1`, for which the viability in test [1] is 97% (inactive); in test [2] it was 98.5% (inactive); in test [3], 97.2% (inactive); in test [4] (setting [7]) it was 85.7%; in test [4] (setting [8]), 97.2%. In addition, the differential viability (reversal) in test [4] (H69AR cells + 2 uM doxorubicin) is 11.5% (inactive). Besides, the inhibition in test [5] was -4% (inactive); in test [6], -5.09% (inactive).
On to `C=CCN1C(=O)C2(/C(=C(\O)c3ccc4c(c3)OCCO4)C(=O)C(=O)N2CCCOC)c2ccccc21` (stereo unspecified), for which the viability in test [1] is 109% (inactive); in test [2], 96.6% (inactive); in test [3], 95.9% (inactive); in test [4] (setting [7]), 84.7%; in test [4] (setting [8]) it was 95.9%. For the same molecule, the differential viability (reversal) in test [4] (H69AR cells + 2 uM doxorubicin) was 11.2% (inactive). The inhibition in test [5] is -8.36% (inactive); in test [6], 0.48% (inactive).
As for `COc1ccccc1N1CCN(C(CNS(=O)(=O)c2cc(F)ccc2F)c2cccnc2)CC1` (stereo unspecified), the viability in test [1] was 95% (inactive); in test [2], 110% (inactive); in test [3], 92.8% (inactive); in test [4] (setting [7]), 90.2%; in test [4] (setting [8]), 92.8%. Moreover, the differential viability (reversal) in test [4] (H69AR cells + 2 uM doxorubicin) is 2.69% (inactive). The inhibition in test [5] is -2.97% (inactive); in test [6], 4% (inactive).
`CCOC(=O)N1CCC(N(CCCOC)C(=O)Nc2ccc(CC)cc2)CC1`: the viability is 106% (inactive) in test [1]; 92.7% (inactive) in test [2]; 98.9% (inactive) in test [3]; 86% in test [4] (setting [7]); 98.9% in test [4] (setting [8]). For the same molecule, the differential viability (reversal) in test [4] (H69AR cells + 2 uM doxorubicin) was 13% (inactive). For the same molecule, the inhibition was -0.26% (inactive) in test [5] and -2.3% (inactive) in test [6].
As for `O=C(Nc1cnn(Cc2ccc(F)cc2)c1)c1cnccn1`, the viability is 117% (inactive) in test [1]; 85.2% (inactive) in test [2]; 98.8% (inactive) in test [3]; 97.1% in test [4] (setting [7]); 98.8% in test [4] (setting [8]). The differential viability (reversal) in test [4] (H69AR cells + 2 uM doxorubicin) is 1.69% (inactive). Also, the inhibition in test [5] is -2.34% (inactive); in test [6], 3.93% (inactive).
Regarding `COc1ccc(-c2nsc(SCC(=O)Nc3cc(C)on3)n2)cc1`, the viability in test [1] is 79% (inactive); in test [2], 79.4% (inactive); in test [3] it was 84.8% (inactive); in test [4] (setting [7]) it was 90.2%; in test [4] (setting [8]), 84.8%. In test [4] (H69AR cells + 2 uM doxorubicin), the differential viability (reversal) is -5.36% (inactive). Also, the inhibition in test [5] is -5.07% (inactive); in test [6], 3.09% (inactive).
Consider `CCOC(=O)C1CN(S(=O)(=O)c2ccc(C)cc2)CCN1S(=O)(=O)c1ccc(C)cc1` (stereo unspecified), for which the viability in test [1] was 100% (inactive); in test [2] it was 101% (inactive); in test [3], 84.5% (inactive); in test [4] (setting [7]), 101%; in test [4] (setting [8]) it was 84.5%. The differential viability (reversal) in test [4] (H69AR cells + 2 uM doxorubicin) was -16.3% (inactive). The results for the inhibition in test [5] and in test [6] were -2.6% (inactive) and -1.8% (inactive), respectively.

For the origin of these results see PubChem BioAssay.
